Active and inactive are the calls of the source. The calls are words filed in the database; no cut-off is given here.
What was measured:
[1] = system: Jurkat; experiment: (§1) Induction of store-operated calcium entry in human Jurkat cells assessed as induction of store-operated calcium entry by measuring increase in slope at 3 to 100 uM preincubated for 30 mins followed by tBhQ-mediated Ca2+ depletion and Ca2+ re-addition to extracellular solution measured for 600 secs by Fluo-4 AM-based fluorometric assay relative to control; assay type: cell-based
[2] = biological target: T1, Short transient receptor potential channel 1 & 3/Stromal interaction molecule 1/Calcium release-activated calcium channel protein 1 (Homo sapiens) (UniProt Q96D31+Q13507+Q13586+P48995); experiment: (§2) Modulation of TRPC1/TRPC3/STIM1/Orai1 in HEK cells assessed as induction of store-operated calcium entry by measuring increase in slope at 3 to 100 uM preincubated for 30 mins followed by tBhQ-mediated Ca2+ depletion and Ca2+ re-addition to extracellular solution measured for 600 secs by Fluo-4 AM-based fluorometric assay relative to control; assay type: cell-based
T1 sequence (P48995 whole entry partner): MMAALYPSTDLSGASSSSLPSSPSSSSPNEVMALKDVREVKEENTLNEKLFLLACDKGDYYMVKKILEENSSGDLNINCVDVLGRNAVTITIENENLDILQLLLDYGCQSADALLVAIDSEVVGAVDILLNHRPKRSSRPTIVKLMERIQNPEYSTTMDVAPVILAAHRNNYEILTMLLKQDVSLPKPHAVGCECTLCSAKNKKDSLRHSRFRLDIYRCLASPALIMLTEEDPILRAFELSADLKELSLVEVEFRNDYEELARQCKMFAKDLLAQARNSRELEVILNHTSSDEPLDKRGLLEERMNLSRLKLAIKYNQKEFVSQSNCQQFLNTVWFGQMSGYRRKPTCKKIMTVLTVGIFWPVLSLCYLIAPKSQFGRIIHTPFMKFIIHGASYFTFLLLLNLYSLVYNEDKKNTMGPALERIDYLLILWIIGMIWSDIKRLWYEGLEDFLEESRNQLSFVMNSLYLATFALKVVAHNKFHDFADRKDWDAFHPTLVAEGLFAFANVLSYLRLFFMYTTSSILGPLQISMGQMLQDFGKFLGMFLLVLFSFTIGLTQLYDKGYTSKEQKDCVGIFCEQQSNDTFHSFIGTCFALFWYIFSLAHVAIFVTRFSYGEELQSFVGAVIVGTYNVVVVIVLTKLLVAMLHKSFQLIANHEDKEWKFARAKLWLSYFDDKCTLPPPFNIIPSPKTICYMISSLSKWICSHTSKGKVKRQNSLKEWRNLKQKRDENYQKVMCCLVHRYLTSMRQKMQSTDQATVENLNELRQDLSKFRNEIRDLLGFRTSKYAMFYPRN
T1 sequence (Q13507 whole entry partner): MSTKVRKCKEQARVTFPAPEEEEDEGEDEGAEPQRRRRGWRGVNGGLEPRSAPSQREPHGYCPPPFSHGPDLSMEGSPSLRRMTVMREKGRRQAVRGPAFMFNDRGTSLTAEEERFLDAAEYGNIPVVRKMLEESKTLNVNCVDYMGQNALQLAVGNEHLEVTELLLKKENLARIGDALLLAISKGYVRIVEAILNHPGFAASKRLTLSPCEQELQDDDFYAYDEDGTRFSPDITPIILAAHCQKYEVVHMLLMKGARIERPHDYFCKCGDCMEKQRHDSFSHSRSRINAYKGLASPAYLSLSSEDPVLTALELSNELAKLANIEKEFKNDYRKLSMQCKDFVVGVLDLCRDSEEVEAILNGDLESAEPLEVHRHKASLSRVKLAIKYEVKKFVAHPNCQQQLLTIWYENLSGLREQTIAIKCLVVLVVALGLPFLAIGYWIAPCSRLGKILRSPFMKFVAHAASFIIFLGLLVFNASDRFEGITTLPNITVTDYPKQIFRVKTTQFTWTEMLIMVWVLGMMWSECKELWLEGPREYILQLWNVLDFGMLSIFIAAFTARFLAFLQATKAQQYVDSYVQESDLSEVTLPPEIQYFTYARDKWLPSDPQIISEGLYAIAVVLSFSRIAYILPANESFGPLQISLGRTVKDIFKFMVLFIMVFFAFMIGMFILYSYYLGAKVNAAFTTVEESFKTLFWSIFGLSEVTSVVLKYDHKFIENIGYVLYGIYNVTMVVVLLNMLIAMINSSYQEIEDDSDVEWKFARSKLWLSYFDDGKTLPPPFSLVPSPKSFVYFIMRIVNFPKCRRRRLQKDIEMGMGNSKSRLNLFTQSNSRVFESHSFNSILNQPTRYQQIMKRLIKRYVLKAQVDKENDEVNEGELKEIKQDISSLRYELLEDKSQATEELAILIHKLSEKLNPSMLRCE
T1 sequence (Q13586 23-685 partner limits assumed): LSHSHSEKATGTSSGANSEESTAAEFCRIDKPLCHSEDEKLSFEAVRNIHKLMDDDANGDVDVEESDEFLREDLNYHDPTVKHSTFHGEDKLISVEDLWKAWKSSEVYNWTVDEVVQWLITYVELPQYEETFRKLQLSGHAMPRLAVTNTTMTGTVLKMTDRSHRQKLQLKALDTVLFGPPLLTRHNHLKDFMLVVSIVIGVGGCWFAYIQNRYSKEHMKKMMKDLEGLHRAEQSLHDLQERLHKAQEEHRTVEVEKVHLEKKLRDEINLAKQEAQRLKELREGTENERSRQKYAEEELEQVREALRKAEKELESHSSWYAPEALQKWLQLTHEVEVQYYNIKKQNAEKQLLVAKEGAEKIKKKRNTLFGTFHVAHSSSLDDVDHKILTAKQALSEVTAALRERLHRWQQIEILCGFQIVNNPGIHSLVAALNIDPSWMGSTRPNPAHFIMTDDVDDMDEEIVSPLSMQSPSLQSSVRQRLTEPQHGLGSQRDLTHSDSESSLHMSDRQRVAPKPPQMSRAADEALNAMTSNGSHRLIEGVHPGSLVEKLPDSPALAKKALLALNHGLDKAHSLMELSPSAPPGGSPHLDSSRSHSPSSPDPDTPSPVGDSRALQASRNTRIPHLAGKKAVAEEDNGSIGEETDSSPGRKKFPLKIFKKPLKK
T1 sequence (Q96D31 whole entry): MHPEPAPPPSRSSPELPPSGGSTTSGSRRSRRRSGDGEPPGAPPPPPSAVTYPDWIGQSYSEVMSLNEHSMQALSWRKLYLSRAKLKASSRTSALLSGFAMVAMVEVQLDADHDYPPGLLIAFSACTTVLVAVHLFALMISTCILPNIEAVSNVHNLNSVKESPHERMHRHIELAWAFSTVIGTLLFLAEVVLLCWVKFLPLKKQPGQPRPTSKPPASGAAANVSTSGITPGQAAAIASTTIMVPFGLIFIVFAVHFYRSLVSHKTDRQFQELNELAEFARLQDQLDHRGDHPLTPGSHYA

[3] = biological target: Transient receptor potential cation channel subfamily V member 1 (Homo sapiens) (UniProt Q8NER1); experiment: Antagonist activity at TRPV1 (unknown origin) expressed in HEK cells assessed as inhibition of capsaicin-induced calcium increase at 10 uM by fura-2-based assay; assay type: cell-based
Transient receptor potential cation channel subfamily V member 1 (Homo sapiens), sequence (Q8NER1 whole entry): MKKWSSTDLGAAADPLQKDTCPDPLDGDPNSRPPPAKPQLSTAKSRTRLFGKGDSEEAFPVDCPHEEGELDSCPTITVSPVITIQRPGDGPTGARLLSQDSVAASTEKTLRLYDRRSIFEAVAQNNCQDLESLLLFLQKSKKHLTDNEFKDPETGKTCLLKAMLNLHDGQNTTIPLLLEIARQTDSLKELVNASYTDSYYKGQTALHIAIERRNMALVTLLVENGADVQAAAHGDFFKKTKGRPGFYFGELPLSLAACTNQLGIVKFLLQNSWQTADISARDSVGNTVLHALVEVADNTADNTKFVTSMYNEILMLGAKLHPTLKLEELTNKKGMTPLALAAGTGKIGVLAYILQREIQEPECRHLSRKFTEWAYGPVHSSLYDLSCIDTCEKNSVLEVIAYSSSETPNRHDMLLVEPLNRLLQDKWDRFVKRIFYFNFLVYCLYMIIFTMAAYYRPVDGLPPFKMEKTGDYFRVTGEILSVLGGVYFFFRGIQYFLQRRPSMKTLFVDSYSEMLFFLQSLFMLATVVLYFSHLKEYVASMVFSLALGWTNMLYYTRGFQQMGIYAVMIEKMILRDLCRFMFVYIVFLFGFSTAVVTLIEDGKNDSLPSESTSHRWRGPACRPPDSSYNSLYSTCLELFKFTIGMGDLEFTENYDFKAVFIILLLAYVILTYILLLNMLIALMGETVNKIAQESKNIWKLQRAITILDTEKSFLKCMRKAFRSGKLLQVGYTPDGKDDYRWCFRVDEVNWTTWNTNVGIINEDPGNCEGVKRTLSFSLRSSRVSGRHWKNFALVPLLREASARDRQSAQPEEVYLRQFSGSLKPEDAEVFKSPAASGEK
In short: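 TRPV1-overexpressing Hek cells; calcium rise evoked by capsaicin (100 nM), test compounds at 10 μM; peak amplitude read out; mean ± SEM of 600 cells from 30 plates on four separate experimental days.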

[4] = biological target: T2, Stromal interaction molecule 1 & 2/Calcium release-activated calcium channel protein 1 (Mus musculus) (UniProt Q8BWG9+P70302+P83093); experiment: as §2, with “STIM1/STIM2/Orai1” for “TRPC1/TRPC3/STIM1/Orai1”, “mouse BV2” for “HEK”, “residual activity” for “increase in slope”, “10” for “3 to 100”; assay type: cell-based
[5] = system: voltage-gated calcium channel (Mus musculus); experiment: Antagonist activity at voltage-gated calcium channels in C57/BL6 mouse cerebellar granule cells assessed as inhibition of KCl-induced voltage dependent calcium entry at 10 uM by fura-2-based assay
[6] = biological target: T2, Stromal interaction molecule 1 & 2/Calcium release-activated calcium channel protein 1 (Mus musculus); experiment: as §2, with “STIM1/STIM2/Orai1” for “TRPC1/TRPC3/STIM1/Orai1”, “mouse BV2” for “HEK”; assay type: cell-based
[7] = biological target: Transient receptor potential cation channel subfamily M member 8 (Homo sapiens) (UniProt Q7Z2W7); experiment: Antagonist activity at TRPM8 (unknown origin) expressed in HEK cells assessed as inhibition of menthol -mediated calcium increase at 10 uM by fura-2-based assay; assay type: cell-based
Transient receptor potential cation channel subfamily M member 8 (Homo sapiens), sequence (Q7Z2W7 whole entry, looked up): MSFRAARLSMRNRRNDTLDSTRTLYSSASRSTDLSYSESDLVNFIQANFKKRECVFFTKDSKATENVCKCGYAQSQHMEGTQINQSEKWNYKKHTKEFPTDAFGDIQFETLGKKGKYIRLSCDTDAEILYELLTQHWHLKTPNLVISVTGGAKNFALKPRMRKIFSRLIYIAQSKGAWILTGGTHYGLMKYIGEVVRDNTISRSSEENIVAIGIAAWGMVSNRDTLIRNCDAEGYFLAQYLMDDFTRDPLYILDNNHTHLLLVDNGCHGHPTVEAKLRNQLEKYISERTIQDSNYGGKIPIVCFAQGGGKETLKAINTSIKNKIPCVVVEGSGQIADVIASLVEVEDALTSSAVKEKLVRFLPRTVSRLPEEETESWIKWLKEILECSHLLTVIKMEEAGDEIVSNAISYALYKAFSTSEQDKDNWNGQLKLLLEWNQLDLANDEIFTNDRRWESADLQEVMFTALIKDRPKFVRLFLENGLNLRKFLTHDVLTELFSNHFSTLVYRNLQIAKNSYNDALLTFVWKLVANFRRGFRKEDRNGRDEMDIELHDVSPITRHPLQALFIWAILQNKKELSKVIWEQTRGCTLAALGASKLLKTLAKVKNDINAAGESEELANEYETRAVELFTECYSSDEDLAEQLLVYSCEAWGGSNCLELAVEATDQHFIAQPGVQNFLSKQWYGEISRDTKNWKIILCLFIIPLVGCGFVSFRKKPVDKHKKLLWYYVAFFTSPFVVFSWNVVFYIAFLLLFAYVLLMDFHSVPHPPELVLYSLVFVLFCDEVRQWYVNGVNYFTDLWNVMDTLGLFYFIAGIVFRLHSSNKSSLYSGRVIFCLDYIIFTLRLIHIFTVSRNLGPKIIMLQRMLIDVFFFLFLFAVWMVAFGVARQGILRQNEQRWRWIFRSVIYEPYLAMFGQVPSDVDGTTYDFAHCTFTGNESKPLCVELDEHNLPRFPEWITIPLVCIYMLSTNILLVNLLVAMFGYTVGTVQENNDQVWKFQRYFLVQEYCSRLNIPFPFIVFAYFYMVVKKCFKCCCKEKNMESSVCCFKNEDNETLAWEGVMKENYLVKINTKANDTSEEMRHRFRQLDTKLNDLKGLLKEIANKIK
In short: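 TRPM8-overexpressing Hek cells; calcium rise evoked by menthol (100 μM), test compounds at 10 μM; peak amplitude read out; mean ± SEM of 600 cells from 30 plates on four separate experimental days.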

[8] = biological target: T1, Short transient receptor potential channel 1 & 3/Stromal interaction molecule 1/Calcium release-activated calcium channel protein 1 (Homo sapiens); experiment: as §2, with “AUC of calcium entry” for “slope”; assay type: cell-based
[9] = biological target: T3, ORAI1/STIM1 (Homo sapiens) (UniProt Q96D31+Q13586); experiment: Modulation of Orai1/STIM1 (unknown origin) expressed in HEK cells assessed as potentiation of store-operated calcium currents in presence of 20 mM BAPTA by patch clamp assay relative to control; assay type: cell-based
T3 sequence (Q13586 23-685 partner limits assumed): as the sequence (Q13586 23-685 partner limits assumed) above
T3 sequence (Q96D31 whole entry): as the sequence (Q96D31 whole entry) above
In short: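 Whole-cell ISOC recorded in Hek cells stably overexpressing Orai1 and transiently expressing STIM1; internal solution strongly buffered with 20 mM BAPTA; compound at 10 μM versus untreated control.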

[10] = system: Jurkat; experiment: as §1, with “AUC of calcium entry” for “slope”; assay type: cell-based
[11] = biological target: T1, Short transient receptor potential channel 1 & 3/Stromal interaction molecule 1/Calcium release-activated calcium channel protein 1 (Homo sapiens); experiment: as §2, with “peak amplitude” for “slope”; assay type: cell-based
[12] = system: voltage-gated calcium channel (Mus musculus); experiment: Antagonist activity at voltage-gated calcium channels in C57/BL6 mouse cerebellar granule cells assessed as inhibition of KCl-induced voltage dependent calcium entry at 10 uM by fura-2-based assay; remark: listed apart in the source
[13] = biological target: T2, Stromal interaction molecule 1 & 2/Calcium release-activated calcium channel protein 1 (Mus musculus); experiment: as §2, with “STIM1/STIM2/Orai1” for “TRPC1/TRPC3/STIM1/Orai1”, “mouse BV2” for “HEK”, “AUC of calcium entry” for “slope”; assay type: cell-based
[14] = biological target: T2, Stromal interaction molecule 1 & 2/Calcium release-activated calcium channel protein 1 (Mus musculus); experiment: as §2, with “STIM1/STIM2/Orai1” for “TRPC1/TRPC3/STIM1/Orai1”, “mouse BV2” for “HEK”, “entry” for “entry by measuring increase in slope”, “10” for “3 to 100”, “800” for “600”; assay type: cell-based
In short: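 Microplate Fluo-4 assay in mouse microglial BV-2 cells. Stores emptied with tBhQ (50 μM) in presence of compound (10 μM); extracellular Ca2+ re-added after 600 s and intracellular Ca2+ read fluorimetrically; SOCE expressed versus control.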

[15] = biological target: T1, Short transient receptor potential channel 1 & 3/Stromal interaction molecule 1/Calcium release-activated calcium channel protein 1 (Homo sapiens); experiment: as §2, with “residual activity” for “increase in slope”, “10” for “3 to 100”; assay type: cell-based
[16] = species on record: Homo sapiens; experiment: Modulation of Orai1/STIM1 (unknown origin) expressed in HEK cells assessed as potentiation of store-operated calcium currents by measuring reduction in time constant of channel activation in presence of 20 mM BAPTA and 150 nM Ca2+ containing internal solution by patch clamp assay relative to control; assay type: cell-based
[17] = system: Jurkat; experiment: as §1, with “residual activity” for “increase in slope”, “10” for “3 to 100”; assay type: cell-based
[18] = biological target: T1, Short transient receptor potential channel 1 & 3/Stromal interaction molecule 1/Calcium release-activated calcium channel protein 1 (Homo sapiens); experiment: as §2, with “entry” for “entry by measuring increase in slope”, “10” for “3 to 100”, “800” for “600”; assay type: cell-based
[19] = biological target: T3, ORAI1/STIM1 (Homo sapiens); experiment: Modulation of Orai1/STIM1 (unknown origin) expressed in HEK cells assessed as potentiation of store-operated calcium currents in presence of 20 mM BAPTA and 150 nM Ca2+ containing internal solution by patch clamp assay relative to control; assay type: cell-based
[20] = biological target: T2, Stromal interaction molecule 1 & 2/Calcium release-activated calcium channel protein 1 (Mus musculus); experiment: as §2, with “STIM1/STIM2/Orai1” for “TRPC1/TRPC3/STIM1/Orai1”, “mouse BV2” for “HEK”, “peak amplitude” for “slope”; assay type: cell-based
[21] = system: Jurkat; experiment: as §1, with “peak amplitude” for “slope”; assay type: cell-based
[22] = system: Jurkat; experiment: as §1, with “entry” for “entry by measuring increase in slope”, “10” for “3 to 100”, “800” for “600”; assay type: cell-based
[23] = Metabolic stability in CD1 mouse liver S9 fraction assessed as residual compound level at 50 uM after 1 hr; assay type: ADME, subcellular; conditions: read-out: Stability
In short: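 Hydrolytic stability measured in mouse liver S9 fraction; residual substrate quantified after 1 h incubation.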

[24] = Drug metabolism in CD1 mouse liver microsomes assessed as 1-(4-(4-(3-Carboxyphenyl)-1H-1,2,3-triazol-1-yl)phenyl)-5-(trifluoromethyl)-1H-pyrazole-4-carboxylic Acid metabolite formation at 50 uM after 60 mins by mass spectroscopic analysis; assay type: ADME, microsome
[25] = Metabolic stability in CD1 mouse plasma assessed as residual compound level at 50 uM after 30 mins by LC-UV analysis; assay type: ADME, cell-free; conditions: read-out: Stability
In short: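 Compounds incubated in mouse plasma for 30 min; percentage of residual substrate determined.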

[26] = Cytotoxicity against HEK cells assessed as cell viability at 10 uM by MTT assay relative to control; assay type: cell-based; conditions: human, read-out: Activity
In short: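 Hek cells treated 24 h with compound at 10 μM; viability determined by MTT assay.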

[27] = biological target: Short transient receptor potential channel 1 & 3/Stromal interaction molecule 1/Calcium release-activated calcium channel protein 1 (Homo sapiens, UniProt P48995+Q13507+Q13586+Q96D31); experiment: as §2, with “residual activity” for “increase in slope at 3 to 100 uM”; assay type: cell-based
[28] = Drug metabolism in CD1 mouse liver microsomes assessed as ester group hydrolysis at 50 uM after 60 mins in presence of NADPH/UDPGA; assay type: ADME, microsome; conditions: 1 h
[29] = Drug metabolism in CD1 mouse liver microsomes assessed as ester group hydrolysis at 50 uM after 60 mins in absence of NADPH/UDPGA; assay type: ADME, microsome; conditions: 1 h

Compound	inhibition [3]	Activity [4] [%]	inhibition [7]	Activity [15] [%]	Activity [17] [%]	viability at 10 µM [26] [%]	also measured
CCOC(=O)c1cnn(-c2ccc(-c3cn(-c4ccc(Cl)cc4)nn3)cc2)c1C(F)(F)F	inactive	153	inactive	142	197	–	Activity [1]: Active; Activity [2]: Active; inhibition [5]: inactive; Activity [6]: Active; Activity [8]: Active; Activity [9]: Active; Activity [10]: Active; Activity [11]: Active; inhibition [12]: inactive; Activity [13]: Active; Activity [14]: inactive; Activity [16]: Active; Activity [18]: inactive; Activity [19]: inactive; Activity [20]: Active; Activity [21]: Active; Activity [22]: inactive
O=C(O)c1cccc(-c2cn(-c3ccc(-n4nc(C(F)(F)F)cc4C(F)(F)F)cc3)nn2)c1	–	61.3	–	53	61.7	–	–
O=C(Nc1ccc(-n2nc(C(F)(F)F)cc2C(F)(F)F)cc1)c1ccncc1F	Active	–	Active	10.3	–	70.3	IC50 [27]: 0.3 µM
CCOC(=O)c1cnn(-c2ccc(-c3cn(-c4ccncc4F)nn3)cc2)c1C(F)(F)F	–	62.3	–	81.4	67.1	–	–
CCOC(=O)c1cnn(-c2ccc(-n3cc(-c4ccc(C(=O)O)cc4)nn3)cc2)c1C(F)(F)F	–	59.9	–	52.1	67.7	–	–

More lines, main results first:

inhibition [3]	Activity [4] [%]	inhibition [7]	Activity [15] [%]	Compound	Activity [17] [%]	viability at 10 µM [26] [%]	also measured
inactive	–	inactive	3.5	CC(C)OC(=O)c1cnn(-c2ccc(-n3cc(-c4cccc(C(=O)O)c4)nn3)cc2)c1C(F)(F)F	–	87.2	inhibition [5]: inactive; remaining at 1 h, 50 µM [23]: 81.3%; inhibition [12]: inactive; Drug metabolism [24]: Metabolite_Notdetected; remaining at 0.5 h, 50 µM [25]: 87.7%; IC50 [27]: 3.1 µM; Drug metabolism [28]: Metabolite_Detected; Drug metabolism [29]: Metabolite_Detected
–	–	–	7.9	COC(=O)c1cnn(-c2ccc(-n3cc(-c4cccc(C(=O)O)c4)nn3)cc2)c1C(F)(F)F	–	69.2	remaining at 0.5 h, 50 µM [25]: 6.5%
–	56.7	–	30	CCOC(=O)c1cnn(-c2ccc(-c3cn(-c4cccc(C(=O)O)c4)nn3)cc2)c1C(F)(F)F	36.3	–	–
–	–	–	10.5	O=C(O)c1cccc(-c2cn(-c3ccc(-n4ncc(C(=O)OCc5ccccc5)c4C(F)(F)F)cc3)nn2)c1	–	82.2	–
